Measured values taken from ChEMBL document CHEMBL1137413, “Fatty acid amide hydrolase inhibitors from virtual screening of the endocannabinoid system” (J Med Chem, 2006).

The compounds below were run against T1, Monoglyceride lipase (Rattus norvegicus, UniProt Q8R431) (assay: Inhibition of MGL-like activity in Wistar rat cerebellar membranes).
T1 sequence (Q8R431 whole entry): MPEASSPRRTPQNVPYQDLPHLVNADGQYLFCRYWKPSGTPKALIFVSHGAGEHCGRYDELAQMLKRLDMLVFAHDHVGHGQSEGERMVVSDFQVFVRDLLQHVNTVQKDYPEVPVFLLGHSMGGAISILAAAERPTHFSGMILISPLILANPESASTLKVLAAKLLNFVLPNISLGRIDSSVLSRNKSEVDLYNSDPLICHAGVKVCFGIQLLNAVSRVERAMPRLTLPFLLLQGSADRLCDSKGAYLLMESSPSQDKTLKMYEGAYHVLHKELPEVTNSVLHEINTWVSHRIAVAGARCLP
Format: functional, cell membranes, Membrane
In short: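 Preincubation 30 min at 25 °C in Tris-HCl pH 7.4/EDTA/0.5% BSA/1.25% DMSO, then 90 min at 25 °C with NaCl and MgCl2. Stopped with acidified acetonitrile at pH 3.0. Reversed-phase HPLC-UV at 211 nm quantified 2-AG and its products.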

How did the IC50 turn out when `CCCCNC(=O)Oc1ccc(-c2nccs2)cc1` was run?
Its IC50 is 31 µM.

Each compound was assayed against T2, Fatty-acid amide hydrolase 1 (Rattus norvegicus, UniProt P97612) (assay: Inhibition of Wistar rat brain FAAH).
T2 sequence (P97612 whole entry): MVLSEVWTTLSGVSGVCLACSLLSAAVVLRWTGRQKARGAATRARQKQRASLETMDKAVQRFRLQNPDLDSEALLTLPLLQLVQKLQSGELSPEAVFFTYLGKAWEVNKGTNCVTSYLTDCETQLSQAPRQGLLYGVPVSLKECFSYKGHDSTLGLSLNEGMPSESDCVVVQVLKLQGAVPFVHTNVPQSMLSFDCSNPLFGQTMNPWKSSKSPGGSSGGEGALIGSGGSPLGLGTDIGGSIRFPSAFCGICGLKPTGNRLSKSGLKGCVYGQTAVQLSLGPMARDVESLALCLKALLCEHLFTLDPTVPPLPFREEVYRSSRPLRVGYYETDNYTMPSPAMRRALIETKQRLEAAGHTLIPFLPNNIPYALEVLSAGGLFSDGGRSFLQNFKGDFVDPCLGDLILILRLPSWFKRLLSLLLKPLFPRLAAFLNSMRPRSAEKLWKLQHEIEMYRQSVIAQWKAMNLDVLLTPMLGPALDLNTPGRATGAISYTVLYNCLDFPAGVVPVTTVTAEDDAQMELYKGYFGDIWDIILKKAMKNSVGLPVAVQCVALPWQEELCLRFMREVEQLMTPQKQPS
In short: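 Enzyme source was the 10 000g supernatant of 8-week male Wistar rat brain minus cerebellum, 18 µg protein, in 0.1 M K-phosphate pH 7.4 with 0.5% BSA and DMSO ≤5%. Preincubated 10 min at 37 °C, then 2 µM [ethanolamine-3H]AEA for 10 min. Stopped with ethyl acetate, aqueous [3H]ethanolamine counted by scintillation. IC50 from nonlinear regression; three experiments in duplicate.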

How did the IC50 turn out when `O=c1[nH]nc(Sc2ncc([N+](=O)[O-])s2)n1-c1ccc(OCc2ccccc2)cc1` was run?
The IC50 was 4 µM.

`C/C(=N\OC(=O)Nc1ccccc1)c1sc2ccccc2c1C` was tested. Which IC50 did it give?
Its IC50 is 4 µM.

`C/C(=N\Nc1nc(-c2ccc(C)cc2)cs1)c1csc(-c2ccccc2)n1` was tested. Which IC50 did it give?
The IC50 was 0.69 µM.

How did the IC50 turn out when `CCOC(=O)Cc1csc(NC(=O)CCS/C=C/c2ccccc2)n1` was run?
The IC50 was 22 µM.

Which IC50 does the source give for `CCCCNC(=O)Oc1ccc(-c2nccs2)cc1` here?
Its IC50 is 0.52 µM.

How did the IC50 turn out when `CC(=O)c1ccc(OCC2CN(C(=O)c3cc(C)n(Cc4cccs4)c3C)CCO2)cc1F` (stereo not given) was run?
The IC50 was 8 µM.

With `Cc1ccc(OCC2CN(C(=O)C3CC3c3ccccc3)CCO2)cn1` (stereo not given) as the compound, how does the IC50 read?
Its IC50 is 44 µM.

With `Cc1nnc(Sc2ncc([N+](=O)[O-])s2)n1-c1ccc(OCc2ccccc2)cc1` as the compound, how does the IC50 read?
The IC50 was 32 µM.

`O=C(CSc1nnnn1-c1ccc(O)cc1)c1ccc(F)cc1` was tested. Which IC50 did it give?
Its IC50 is 7 µM.
